Experiments:
Assay type in all cases: functional
HOP-92 = test: Cytotoxicity against human HOP92 cells assessed as growth inhibition at 10 uM after 48 hrs by sulphorhodamine B assay; conditions: HOP-92, 48 h, read-out: GI
In short: (§1)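 NCI-60 one-dose screen per the NCI Drug Evaluation Branch protocol. Cells given a single 10 µM concentration with 48 h continuous exposure. Growth estimated by sulphorhodamine B protein assay. Result expressed as percentage growth inhibition relative to untreated growth.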

NCI-H23 = test: Cytotoxicity against human NCI-H23 cells assessed as growth inhibition at 10 uM after 48 hrs by sulphorhodamine B assay; conditions: NCI-H23, 48 h, read-out: GI; in short: as §1
[1] = Cytotoxicity against human EKVX cells assessed as growth inhibition at 10 uM after 48 hrs by sulphorhodamine B assay; conditions: read-out: GI; in short: as §1
A549 = test: Cytotoxicity against human A549 cells assessed as growth inhibition at 10 uM after 48 hrs by sulphorhodamine B assay; conditions: A549, 48 h, read-out: GI; in short: as §1
NCI/ADR-RES = test: Cytotoxicity against human NCI/ADR-RES cells assessed as growth inhibition at 10 uM after 48 hrs by sulphorhodamine B assay; conditions: read-out: GI; in short: as §1
SNB-75 = test: Cytotoxicity against human SNB75 cells assessed as growth inhibition at 10 uM after 48 hrs by sulphorhodamine B assay; conditions: SNB-75, 48 h, read-out: GI; in short: as §1
U-251 = test: Cytotoxicity against human U251 cells assessed as growth inhibition at 10 uM after 48 hrs by sulphorhodamine B assay; conditions: U-251, 48 h, read-out: GI; in short: as §1
SNB-19 = test: Cytotoxicity against human SNB19 cells assessed as growth inhibition at 10 uM after 48 hrs by sulphorhodamine B assay; conditions: SNB-19, 48 h, read-out: GI; in short: as §1
SF-295 = test: Cytotoxicity against human SF295 cells assessed as growth inhibition at 10 uM after 48 hrs by sulphorhodamine B assay; conditions: SF-295, 48 h, read-out: GI; in short: as §1
DU-145 = test: Cytotoxicity against human DU145 cells assessed as growth inhibition at 10 uM after 48 hrs by sulphorhodamine B assay; conditions: DU-145, 48 h, read-out: GI; in short: as §1
SF-268 = test: Cytotoxicity against human SF268 cells assessed as growth inhibition at 10 uM after 48 hrs by sulphorhodamine B assay; conditions: SF-268, 48 h, read-out: GI; in short: as §1
PC-3 = test: Cytotoxicity against human PC3 cells assessed as growth inhibition at 10 uM after 48 hrs by sulphorhodamine B assay; conditions: PC-3, 48 h, read-out: GI; in short: as §1
UACC-62 = test: Cytotoxicity against human UACC62 cells assessed as growth inhibition at 10 uM after 48 hrs by sulphorhodamine B assay; conditions: UACC-62, 48 h, read-out: GI; in short: as §1
SK-MEL-2 = test: Cytotoxicity against human SK-MEL-2 cells assessed as growth inhibition at 10 uM after 48 hrs by sulphorhodamine B assay; conditions: SK-MEL-2, 48 h, read-out: GI; in short: as §1
SK-MEL-5 = test: Cytotoxicity against human SK-MEL-5 cells assessed as growth inhibition at 10 uM after 48 hrs by sulphorhodamine B assay; conditions: SK-MEL-5, 48 h, read-out: GI; in short: as §1
M14 = test: Cytotoxicity against human M14 cells assessed as growth inhibition at 10 uM after 48 hrs by sulphorhodamine B assay; conditions: M14, 48 h, read-out: GI; in short: as §1
LOX IMVI = test: Cytotoxicity against human LOXIMVI cells assessed as growth inhibition at 10 uM after 48 hrs by sulphorhodamine B assay; conditions: read-out: GI; in short: as §1
UO-31 = test: Cytotoxicity against human UO31 cells assessed as growth inhibition at 10 uM after 48 hrs by sulphorhodamine B assay; conditions: UO-31, 48 h, read-out: GI; in short: as §1
CAKI-1 = test: Cytotoxicity against human Caki1 cells assessed as growth inhibition at 10 uM after 48 hrs by sulphorhodamine B assay; conditions: CAKI-1, 48 h, read-out: GI; in short: as §1
RXF 393 = test: Cytotoxicity against human RXF393 cells assessed as growth inhibition at 10 uM after 48 hrs by sulphorhodamine B assay; conditions: RXF 393, 48 h, read-out: GI; in short: as §1
ACHN = test: Cytotoxicity against human ACHN cells assessed as growth inhibition at 10 uM after 48 hrs by sulphorhodamine B assay; conditions: read-out: GI; in short: as §1
SR = test: Cytotoxicity against human SR cells assessed as growth inhibition at 10 uM after 48 hrs by sulphorhodamine B assay; conditions: read-out: GI; in short: as §1
A498 = test: Cytotoxicity against human A498 cells assessed as growth inhibition at 10 uM after 48 hrs by sulphorhodamine B assay; conditions: A498, 48 h, read-out: GI; in short: as §1
RPMI-8226 = test: Cytotoxicity against human RPMI8226 cells assessed as growth inhibition at 10 uM after 48 hrs by sulphorhodamine B assay; conditions: RPMI-8226, 48 h, read-out: GI; in short: as §1
MOLT-4 = test: Cytotoxicity against human MOLT4 cells assessed as growth inhibition at 10 uM after 48 hrs by sulphorhodamine B assay; conditions: MOLT-4, 48 h, read-out: GI; in short: as §1
K562 = test: Cytotoxicity against human K562 cells assessed as growth inhibition at 10 uM after 48 hrs by sulphorhodamine B assay; conditions: K562, 48 h, read-out: GI; in short: as §1
HL-60(TB) = test: Cytotoxicity against human HL-60(TB) cells assessed as growth inhibition at 10 uM after 48 hrs by sulphorhodamine B assay; conditions: HL-60, 48 h, read-out: GI
In short: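 NCI-60 one-dose primary screen run to the Drug Evaluation Branch protocol. Cells are exposed to a single 10 µM concentration for 48 h continuously, and growth is read by SRB protein assay. Data are reported as percent growth of treated cells, expressed as % growth inhibition.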

SK-OV-3 = test: Cytotoxicity against human SKOV3 cells assessed as growth inhibition at 10 uM after 48 hrs by sulphorhodamine B assay; conditions: SK-OV-3, 48 h, read-out: GI; in short: as §1
CCRF-CEM = test: Cytotoxicity against human CCRF-CEM cells assessed as growth inhibition at 10 uM after 48 hrs by sulphorhodamine B assay; conditions: read-out: GI; in short: as §1
OVCAR-5 = test: Cytotoxicity against human OVCAR5 cells assessed as growth inhibition at 10 uM after 48 hrs by sulphorhodamine B assay; conditions: OVCAR-5, 48 h, read-out: GI; in short: as §1
OVCAR-4 = test: Cytotoxicity against human OVCAR4 cells assessed as growth inhibition at 10 uM after 48 hrs by sulphorhodamine B assay; conditions: OVCAR-4, 48 h, read-out: GI; in short: as §1
IGROV-1 = test: Cytotoxicity against human IGROV1 cells assessed as growth inhibition at 10 uM after 48 hrs by sulphorhodamine B assay; conditions: IGROV-1, 48 h, read-out: GI; in short: as §1
T47D = test: Cytotoxicity against human T47D cells assessed as growth inhibition at 10 uM after 48 hrs by sulphorhodamine B assay; conditions: read-out: GI; in short: as §1
Hs-578T = test: Cytotoxicity against human Hs578T cells assessed as growth inhibition at 10 uM after 48 hrs by sulphorhodamine B assay; conditions: read-out: GI; in short: as §1
NCI-H522 = test: Cytotoxicity against human NCI-H522 cells assessed as growth inhibition at 10 uM after 48 hrs by sulphorhodamine B assay; conditions: NCI-H522, 48 h, read-out: GI; in short: as §1
HT-29 = test: Cytotoxicity against human HT-29 cells assessed as growth inhibition at 10 uM after 48 hrs by sulphorhodamine B assay; conditions: HT-29, 48 h, read-out: GI; in short: as §1
MCF7 = test: Cytotoxicity against human MCF7 cells assessed as growth inhibition at 10 uM after 48 hrs by sulphorhodamine B assay; conditions: MCF7, 48 h, read-out: GI; in short: as §1
MDA-MB-435 = test: Cytotoxicity against human MDA-MB-435 cells assessed as growth inhibition at 10 uM after 48 hrs by sulphorhodamine B assay; conditions: MDA-MB-435, 48 h, read-out: GI; in short: as §1
HCT-15 = test: Cytotoxicity against human HCT15 cells assessed as growth inhibition at 10 uM after 48 hrs by sulphorhodamine B assay; conditions: HCT-15, 48 h, read-out: GI; in short: as §1
MDA-MB-468 = test: Cytotoxicity against human MDA-MB-468 cells assessed as growth inhibition at 10 uM after 48 hrs by sulphorhodamine B assay; conditions: MDA-MB-468, 48 h, read-out: GI; in short: as §1
HCT-116 = test: Cytotoxicity against human HCT116 cells assessed as growth inhibition at 10 uM after 48 hrs by sulphorhodamine B assay; conditions: HCT-116, 48 h, read-out: GI; in short: as §1

Work on `CCSc1nc(N)c2c(-c3ccc(OC)cc3)c3c(nc2n1)C(C)CCC3` (stereo unspecified) yielded an inhibition of growth at 10 µM (HOP-92) of 26.8%, an inhibition of growth at 10 µM (NCI-H23) of less than 10% and an inhibition of growth at 10 µM [1] of less than 10%. For the same molecule, the inhibition of growth at 10 µM (A549) was 16%, the inhibition of growth at 10 µM (NCI/ADR-RES) was less than 10% and the inhibition of growth at 10 µM (SNB-75) was less than 10%. It also gave an inhibition of growth at 10 µM (U-251) of 16%, an inhibition of growth at 10 µM (SNB-19) of 12.5% and an inhibition of growth at 10 µM (SF-295) of less than 10%. The inhibition of growth at 10 µM (DU-145) was 24.5%, the inhibition of growth at 10 µM (SF-268) was less than 10% and the inhibition of growth at 10 µM (PC-3) was 31.4%. For the same molecule, the inhibition of growth at 10 µM (UACC-62) was 25%, the inhibition of growth at 10 µM (SK-MEL-2) was less than 10% and the inhibition of growth at 10 µM (SK-MEL-5) was 11.4%. It also gave an inhibition of growth at 10 µM (M14) of less than 10%, an inhibition of growth at 10 µM (LOX IMVI) of 10.6% and an inhibition of growth at 10 µM (UO-31) of 10.5%. For the same molecule, the inhibition of growth at 10 µM (CAKI-1) was less than 10%, the inhibition of growth at 10 µM (RXF 393) was 25.9% and the inhibition of growth at 10 µM (ACHN) was 30.8%. For the same molecule, the inhibition of growth at 10 µM (SR) was less than 10%, the inhibition of growth at 10 µM (A498) was less than 10% and the inhibition of growth at 10 µM (RPMI-8226) was 25.5%. For the same molecule, the inhibition of growth at 10 µM (MOLT-4) was 29%, the inhibition of growth at 10 µM (K562) was 32.5% and the inhibition of growth at 10 µM (HL-60(TB)) was 34.5%. It also gave an inhibition of growth at 10 µM (SK-OV-3) of less than 10%, an inhibition of growth at 10 µM (CCRF-CEM) of 26.4% and an inhibition of growth at 10 µM (OVCAR-5) of less than 10%. It also gave an inhibition of growth at 10 µM (OVCAR-4) of 26.8%, an inhibition of growth at 10 µM (IGROV-1) of less than 10% and an inhibition of growth at 10 µM (T47D) of 41%. The inhibition of growth at 10 µM (Hs-578T) was 36.2%, the inhibition of growth at 10 µM (NCI-H522) was 13.2% and the inhibition of growth at 10 µM (HT-29) was 23.3%. The inhibition of growth at 10 µM (MCF7) was less than 10%, the inhibition of growth at 10 µM (MDA-MB-435) was less than 10% and the inhibition of growth at 10 µM (HCT-15) was 23.8%. It also gave an inhibition of growth at 10 µM (MDA-MB-468) of 13.8% and an inhibition of growth at 10 µM (HCT-116) of 20%.

Source: ChEMBL document CHEMBL2375313, “Synthesis, in vitro antitumor evaluation and DNA-binding study of novel tetrahydroquinolines and some derived tricyclic and tetracyclic ring systems” (Eur J Med Chem, 2013)
